We go through twelve compounds from ChEMBL document CHEMBL3414564, “3'-functionalized adamantyl cannabinoid receptor probes” (J Med Chem, 2015).

SMILES strings stand for the structures. Activity calls are given as the source filed them. The calls are words filed in the database; no cut-off is given here. Some results are limits rather than exact numbers.

Test [1] deals with Cannabinoid receptor 2 (Mus musculus, UniProt P47936). The experiment in a line: Displacement of [3H]CP-55,940 from mouse CB2 receptor expressed in HEK293 cell membranes. Summed up:
(§1)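 Competition binding against [3H]CP-55,940 on rat brain membranes (CB1) or on membranes of HEK293 cells expressing mouse or human CB2. IC50 by nonlinear regression, converted to Ki. For isothiocyanates the value is an apparent Ki (Ki*), which depends on pretreatment time. Triplicate points; mean of three independent experiments.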
A general note: Loss of bound radioactivity is the signal in a displacement assay; it reports binding, not function.

The target of test [2] is T1, Cannabinoid receptor 2 (Homo sapiens, UniProt P34972). Briefly: Inverse agonist activity at human CB2 receptor expressed in HEK293 cells assessed as inhibition of forskolin-induced cAMP accumulation incubated for 60 mins. Format: functional, cell-based. The method in brief: (§2)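 Forskolin-stimulated cAMP in HEK293 cells stably expressing rCB1 or hCB2, detached non-enzymatically and washed in HBSS, 1000–1500 cells/well. Compound series given in stimulation buffer with 2 μM forskolin (final), 30 min at room temperature. Eu-cAMP tracer and anti-cAMP TR-FRET detection reagents were then added for 60 min at room temperature. EC50 by nonlinear regression; two independent experiments in triplicate.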

In test [3] the target is T2, Cannabinoid receptor 1 (Rattus norvegicus, UniProt P20272). Briefly: Agonist activity at rat CB1 receptor expressed in HEK293 cells assessed as inhibition of forskolin-induced cAMP accumulation incubated for 60 mins. In general terms: Changes in cAMP serve as a functional read-out for many G protein-coupled receptors.
Test [4] deals with T1, Cannabinoid receptor 2. Briefly: Displacement of [3H]CP-55,940 from human CB2 receptor expressed in HEK293 cell membranes. Summed up: as §1
Test [5] has as its target T1, Cannabinoid receptor 2. Briefly: Inverse agonist activity at human CB2 receptor expressed in HEK293 cells assessed as inhibition of forskolin-induced cAMP accumulation incubated for 60 mins relative to 500 nM CP-55,940. In kind it is functional, cell-based.
For test [6], the target named is T2, Cannabinoid receptor 1. The experiment in a line: Displacement of [3H]CP-55,940 from CB1 receptor in rat brain membranes. In kind it is cell membranes, Membrane. Summed up: as §1
Test [7] addresses Cannabinoid receptor 1 (Rattus norvegicus) (UniProt P20272). Briefly: Agonist activity at rat CB1 receptor expressed in HEK293 cells assessed as inhibition of forskolin-induced cAMP accumulation incubated for 60 mins relative to 500 nM CP-55,940. In kind it is functional, cell-based.
Test [8] has as its target T1, Cannabinoid receptor 2. The experiment in a line: Covalent binding affinity to human CB2 receptor expressed in HEK293 cell membranes assessed as covalent labeling at 10 times Ki level incubated for 30 mins at 37 degC followed by UV irradiation by [3H]CP-55,940 radioligand binding assay. Summed up: (§3)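 Membranes were incubated with azido ligand at 10× its Ki for 30 min at 37 °C with gentle agitation, then given UV at 254 nm for 1 min. They were washed twice with 1% BSA in TME and once with TME, and pelleted. A blank membrane sample was run in parallel. Bmax came from [3H]CP-55,940 saturation binding at 0.5–23.8 nM with 25 μg protein, 1 h at 30 °C. Nonspecific binding was taken with 4 μM unlabeled CP-55,940. Labeling % = (Bmax control − Bmax ligand)/Bmax control × 100.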

Test [9] deals with Cannabinoid receptor 1 (Rattus norvegicus) (UniProt P20272). The experiment in a line: Covalent binding affinity to CB1 receptor in rat brain membranes assessed as covalent labeling at 10 times Ki level incubated for 30 mins at 37 degC followed by UV irradiation by [3H]CP-55,940 radioligand binding assay. Format: cell membranes. The following applies: Membrane. Summed up: as §3

Test [10] concerns the target T1, Cannabinoid receptor 2. Briefly: Activity at human CB2 receptor expressed in HEK293 cells assessed as inhibition of forskolin-induced cAMP accumulation up to 3 uM incubated for 60 mins. Format: functional, cell-based. Summed up: as §2
Test [11] concerns the target Cannabinoid receptor 1 (Rattus norvegicus) (UniProt P20272). The experiment in a line: Binding affinity to CB1 receptor in rat brain membranes assessed as receptor occupancy at 10 times Ki level incubated for 60 mins by [3H]CP-55,940 radioligand binding assay. Format: cell membranes. The following applies: Membrane. The method in brief: (§4)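 Rat brain CB1 membranes were pretreated with isothiocyanate ligand at 10× its Ki at 37 °C for 15, 30 or 60 min. The control was 60 min without ligand. Unbound ligand was removed by BSA/TME washes and centrifugation. Bmax came from [3H]CP-55,940 saturation binding at 0.5–23.8 nM, 25 μg protein, 1 h at 30 °C, with 4 μM unlabeled CP-55,940 for nonspecific binding. Irreversible occupancy = percent Bmax reduction.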

The target of test [12] is T2, Cannabinoid receptor 1. Briefly: Displacement of [3H]CP-55,940 from CB1 receptor in rat brain membranes incubated for 30 mins. Format: cell membranes, Membrane. Summed up: (§5)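 Competition binding on rat brain membranes (CB1) against [3H]CP-55,940. Membranes were pretreated with the covalently reacting isothiocyanate ligand for the stated time (15, 30, 60 or 90 min) before the binding step. IC50 came from nonlinear regression and was converted to Ki. Values are reported as a time-dependent apparent Ki (Ki*).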

For test [13], the target named is T2, Cannabinoid receptor 1. The experiment in a line: Displacement of [3H]CP-55,940 from CB1 receptor in rat brain membranes incubated for 60 mins. Format: cell membranes, Membrane. Summed up: as §5
For test [14], the target named is T2, Cannabinoid receptor 1. The experiment in a line: Displacement of [3H]CP-55,940 from CB1 receptor in rat brain membranes incubated for 15 mins. Format: cell membranes, Membrane. The method in brief:
as §5

In test [15] the target is Cannabinoid receptor 1 (Rattus norvegicus) (UniProt P20272). Briefly: Irreversible binding affinity to CB1 receptor in rat brain membranes assessed as receptor occupancy at 10 times Ki level incubated for 15 mins by [3H]CP-55,940 radioligand binding assay. The following applies: Membrane. In kind it is cell membranes. Summed up:
as §4

The target in test [16] is T2, Cannabinoid receptor 1. Briefly: Displacement of [3H]CP-55,940 from CB1 receptor in rat brain membranes incubated for 90 mins. Format: cell membranes, Membrane. Summed up:
as §5

The target in test [17] is Cannabinoid receptor 1 (Rattus norvegicus) (UniProt P20272). The experiment in a line: Irreversible binding affinity to CB1 receptor in rat brain membranes assessed as receptor occupancy at 10 times Ki level incubated for 30 mins by [3H]CP-55,940 radioligand binding assay. In kind it is cell membranes. The conditions noted are these: Membrane. Summed up: as §4

Cannabinoid receptor 2 (Mus musculus, UniProt P47936), sequence (P47936 whole entry): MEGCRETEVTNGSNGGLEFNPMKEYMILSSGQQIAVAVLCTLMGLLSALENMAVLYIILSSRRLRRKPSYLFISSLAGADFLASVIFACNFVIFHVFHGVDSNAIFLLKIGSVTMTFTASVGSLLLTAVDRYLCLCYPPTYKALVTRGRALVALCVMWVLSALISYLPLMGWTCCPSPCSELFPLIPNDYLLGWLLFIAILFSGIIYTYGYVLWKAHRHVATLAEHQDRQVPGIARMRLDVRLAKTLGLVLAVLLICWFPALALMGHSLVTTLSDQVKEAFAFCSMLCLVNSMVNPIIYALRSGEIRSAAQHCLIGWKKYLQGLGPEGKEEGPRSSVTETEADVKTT
T1 sequence (P34972 whole entry): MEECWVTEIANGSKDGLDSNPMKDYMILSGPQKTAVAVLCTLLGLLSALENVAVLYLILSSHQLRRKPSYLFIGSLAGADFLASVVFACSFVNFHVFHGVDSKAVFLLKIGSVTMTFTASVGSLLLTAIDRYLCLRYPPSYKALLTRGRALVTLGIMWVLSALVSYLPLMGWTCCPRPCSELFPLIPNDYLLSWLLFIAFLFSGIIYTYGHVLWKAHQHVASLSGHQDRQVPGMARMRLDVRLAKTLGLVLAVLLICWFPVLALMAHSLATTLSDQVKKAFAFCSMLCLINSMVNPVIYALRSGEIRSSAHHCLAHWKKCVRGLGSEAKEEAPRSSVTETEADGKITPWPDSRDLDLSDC
T2 sequence (P20272 whole entry): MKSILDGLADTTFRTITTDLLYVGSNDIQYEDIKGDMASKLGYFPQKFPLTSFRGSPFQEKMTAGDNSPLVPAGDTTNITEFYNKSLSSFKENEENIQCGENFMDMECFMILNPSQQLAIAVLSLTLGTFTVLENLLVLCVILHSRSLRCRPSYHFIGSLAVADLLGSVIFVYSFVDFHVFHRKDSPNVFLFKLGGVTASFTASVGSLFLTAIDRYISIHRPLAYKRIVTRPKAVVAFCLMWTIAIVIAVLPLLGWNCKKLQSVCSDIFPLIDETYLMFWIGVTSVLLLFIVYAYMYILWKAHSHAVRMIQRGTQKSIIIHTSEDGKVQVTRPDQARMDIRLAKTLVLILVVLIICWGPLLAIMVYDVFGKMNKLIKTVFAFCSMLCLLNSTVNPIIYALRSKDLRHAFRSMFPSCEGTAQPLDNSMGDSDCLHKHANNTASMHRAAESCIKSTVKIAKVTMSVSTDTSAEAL
Cannabinoid receptor 1 (Rattus norvegicus), sequence (P20272 whole entry): as above

By EC50 is commonly meant the concentration needed to bring the measured effect to its halfway point. In general, Emax refers to the greatest response seen or fitted, relative to the assay's reference. Turning to `CC1(C)Oc2cc([C@]34CC5CC(C[C@@](C#N)(C5)C3)C4)cc(O)c2[C@@H]2C[C@H](O)CC[C@H]21`, the values for the Ki on Cannabinoid receptor 2 [1] (read-out: Ki), at Cannabinoid receptor 2 [4] (read-out: Ki) and at Cannabinoid receptor 1 [6] (read-out: Ki) were 2.8 nM, 4.2 nM and 45.8 nM, respectively. The EC50 amounted to 90.7 nM at Cannabinoid receptor 2 [2] and 95.2 nM on Cannabinoid receptor 1 [3]. Also, the Emax on Cannabinoid receptor 2 [5] is -93%; in [7], 82%.
On to `CC1(C)Oc2cc([C@]34CC5CC(C[C@@](CC#N)(C5)C3)C4)cc(O)c2[C@@H]2C[C@H](O)CC[C@H]21`, for which the figures for the Ki at Cannabinoid receptor 2 [1] (read-out: Ki), at Cannabinoid receptor 2 [4] (read-out: Ki) and on Cannabinoid receptor 1 [6] (read-out: Ki) were 4.4 nM, 4.6 nM and 2.6 nM, respectively. Further, the concentration for a half-maximal effect (EC50) on Cannabinoid receptor 2 [2] is 83.1 nM; at Cannabinoid receptor 1 [3] it was 5.4 nM. For the same compound, the Emax was -78% at Cannabinoid receptor 2 [5] and 78% in [7]. Moreover, the result (at Cannabinoid receptor 2 [8]; in test [9]) was inactive.
Consider `CC1(C)Oc2cc([C@]34CC5CC(C[C@@](C(N)=O)(C5)C3)C4)cc(O)c2[C@@H]2C[C@H](O)CC[C@H]21`, for which the Ki at Cannabinoid receptor 2 [1] (read-out: Ki) stood at 947 nM; on Cannabinoid receptor 2 [4] (read-out: Ki), 337 nM; at Cannabinoid receptor 1 [6] (read-out: Ki), 297 nM.
Take `CC1(C)Oc2cc([C@]34CC5CC(C[C@@](N=[N+]=[N-])(C5)C3)C4)cc(O)c2[C@@H]2C[C@H](O)CC[C@H]21`: the Ki on Cannabinoid receptor 2 [1] (read-out: Ki) was found to be 38.4 nM; at Cannabinoid receptor 2 [4] (read-out: Ki), 24.8 nM; on Cannabinoid receptor 1 [6] (read-out: Ki), 18.6 nM. In addition, the EC50 on Cannabinoid receptor 1 [3] worked out at 4.4 nM. At Cannabinoid receptor 2 [10], the outcome was inactive. Also, the Activity on Cannabinoid receptor 2 [8] was 26%; in [9], 61%. Further, the Emax in test [7] stood at 73%.
Turning to `CC1(C)Oc2cc([C@]34CC5CC(C[C@@](CN)(C5)C3)C4)cc(O)c2[C@@H]2C[C@H](O)CC[C@H]21`, the Ki at Cannabinoid receptor 2 [1] (read-out: Ki), on Cannabinoid receptor 2 [4] (read-out: Ki) and on Cannabinoid receptor 1 [6] (read-out: Ki) was more than 1000 nM each time.
As to `COC(=O)N[C@]12CC3CC(C1)C[C@](c1cc(O)c4c(c1)OC(C)(C)[C@@H]1CC[C@@H](O)C[C@@H]41)(C3)C2`, the Ki was 2.1 nM on Cannabinoid receptor 2 [1] (read-out: Ki), 8.4 nM on Cannabinoid receptor 2 [4] (read-out: Ki) and 29.1 nM at Cannabinoid receptor 1 [6] (read-out: Ki). Also, the EC50 came to 15.8 nM at Cannabinoid receptor 2 [2] and 1.6 nM on Cannabinoid receptor 1 [3]. The figures for the Emax (on Cannabinoid receptor 2 [5]; in [7]) were -74% and 71%, respectively.
On to `CC1(C)Oc2cc([C@]34CC5CC(C[C@@](CN=[N+]=[N-])(C5)C3)C4)cc(O)c2[C@@H]2C[C@H](O)CC[C@H]21`, for which the Ki on Cannabinoid receptor 2 [1] (read-out: Ki) turned out to be 26.4 nM; at Cannabinoid receptor 2 [4] (read-out: Ki), 9.6 nM; on Cannabinoid receptor 1 [6] (read-out: Ki) it was 4.4 nM. In addition, the 50% effective concentration (EC50) on Cannabinoid receptor 1 [3] came to 2.4 nM. Further, the result on Cannabinoid receptor 2 [10] was inactive. Moreover, the Activity came to 60% on Cannabinoid receptor 2 [8] and 67% in [9]. In addition, the Emax in test [7] amounted to 45%.
With `CC1(C)Oc2cc([C@]34CC5CC(C[C@@](N)(C5)C3)C4)cc(O)c2[C@@H]2C[C@H](O)CC[C@H]21`, the Ki on Cannabinoid receptor 2 [1] (read-out: Ki), at Cannabinoid receptor 2 [4] (read-out: Ki) and at Cannabinoid receptor 1 [6] (read-out: Ki) was more than 1000 nM in each case.
As for `CC1(C)Oc2cc([C@]34CC5CC(C[C@@](CN=C=S)(C5)C3)C4)cc(O)c2[C@@H]2C[C@H](O)CC[C@H]21`, the Ki at Cannabinoid receptor 2 [1] (read-out: Ki(app)) turned out to be 34.6 nM; at Cannabinoid receptor 2 [4] (read-out: Ki(app)), 10.3 nM; at Cannabinoid receptor 1 [6] (read-out: Ki(app)) it was 3 nM. In addition, the EC50 is more than 400 nM on Cannabinoid receptor 2 [2] and 0.8 nM on Cannabinoid receptor 1 [3]. For the same compound, the figures for the Emax (at Cannabinoid receptor 2 [5]; in [7]) were -91% and 94%, respectively. Moreover, the Activity at Cannabinoid receptor 2 [8] was 74%; in [9], 63%.
Take `CC1(C)Oc2cc([C@]34CC5CC(C[C@@](N=C=S)(C5)C3)C4)cc(O)c2[C@@H]2C[C@H](O)CC[C@H]21`: the outcome in [11] was Active. Further, the Ki at Cannabinoid receptor 2 [1] (read-out: Ki(app)) was determined as 31.7 nM; on Cannabinoid receptor 1 [12], 58.6 nM; on Cannabinoid receptor 1 [13], 35.4 nM; on Cannabinoid receptor 1 [14] it was 96 nM; on Cannabinoid receptor 1 [16], 35.7 nM; on Cannabinoid receptor 2 [4] (read-out: Ki(app)), 13.1 nM. At Cannabinoid receptor 1 [6] (read-out: Ki(app)), the Ki came to 35.4 nM. Besides, the Activity in test [15] was 26%; at Cannabinoid receptor 2 [8], 25%; in test [9], 54%; in test [17] it was 54%. Moreover, on Cannabinoid receptor 1 [3], the EC50 was found to be 12 nM. Besides, the result on Cannabinoid receptor 2 [10] was inactive. Further, in [7], the Emax is 68%.
As to `CC1(C)Oc2cc(C34CC5CC(CC(C5)C3)C4)cc(O)c2[C@@H]2C[C@H](O)CC[C@H]21`, the EC50 at Cannabinoid receptor 1 [3] turned out to be 2.7 nM. Besides, the result on Cannabinoid receptor 2 [10] was inactive. The Emax in [7] was 69%.
Consider `CC1(C)Oc2cc([C@]34CC5CC(C[C@@](C(=O)O)(C5)C3)C4)cc(O)c2[C@@H]2C[C@H](O)CC[C@H]21`, for which the Ki on Cannabinoid receptor 2 [1] (read-out: Ki), at Cannabinoid receptor 2 [4] (read-out: Ki) and on Cannabinoid receptor 1 [6] (read-out: Ki) was more than 1000 nM throughout.
